Experimental data taken from ChEMBL document CHEMBL1146850, “Dithiocarbamic acid esters as anticancer agent. Part 1: 4-substituted-piperazine-1-carbodithioic acid 3-cyano-3,3-diphenyl-propyl esters” (Bioorg Med Chem Lett, 2006).

Experiments:
HL-60 [1] = test: Antiproliferative activity against human HL60 cells at 33 uM by MTT assay; format: functional
Summary of the method: (§1)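 HL-60 cells kept in RPMI-1640 with 10% FBS, penicillin 100 U/mL and streptomycin at 37 °C under humidified CO2. Exponentially growing cells seeded at 1–2.5 × 10^4 cells/mL. Compound added after 24 h, with medium-only controls. Exposure 48 h, then viable cells read by MTT at 570 nm absorbance. Screened at four concentrations, with single-concentration data given at 33.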

Bel-7402 [2] = test: Antiproliferative activity against human Bel7402 cells at 33 uM by SRB assay; format: functional
Summary of the method: (§2)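 Bel-7402 cells kept in RPMI-1640 with 10% FBS, penicillin 100 U/mL and streptomycin at 37 °C under humidified CO2. Exponentially growing cells seeded at 1–2.5 × 10^4 cells/mL. Compound added 24 h later, with medium only for controls. Incubation 48 h, then viable cells counted by SRB. Screened at four concentrations, with single-concentration data given at 33.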

HL-60 [3] = test: Antiproliferative activity against human HL60 cells by MTT assay; format: functional, cell-based; summary of the method: as §1
Bel-7402 [4] = test: Antiproliferative activity against human Bel7402 cells by SRB assay; format: functional, cell-based; summary of the method: as §2
CCRF S-180 = test: Antiproliferative activity against mouse S180 cells; format: functional
H22 = test: Antiproliferative activity against mouse H22 cells; format: functional
BGC-823 = test: Antiproliferative activity against human BGC823 cells implanted in nude mouse; format: functional
Rattus norvegicus [5] = test: Toxicity in rat at 10 g/kg after 10 days; conditions: in vivo, 10000 mg/kg, 240 h
Rattus norvegicus [6] = test: Toxicity in rat at 10 g/kg after 10 days assessed as change in body weight relative to control; conditions: in vivo, 10000 mg/kg, 240 h

SMILES | inhibition at 33 µM (HL-60 [1]) [%] | inhibition at 33 µM (Bel-7402 [2]) [%] | also measured
N#CC(CCSC(=S)N1CCN(S(=O)(=O)c2ccccc2)CC1)(c1ccccc1)c1ccccc1 | 0 | 0 | 
N#CC(CCSC(=S)N1CCN(c2ccc([N+](=O)[O-])cc2)CC1)(c1ccccc1)c1ccccc1 | 7.8 | 2.2 | 
COc1cccc(N2CCN(C(=S)SCCC(C#N)(c3ccccc3)c3ccccc3)CC2)c1 | 9.8 | 15.5 | 
CCOC(=O)N1CCN(C(=S)SCCC(C#N)(c2ccccc2)c2ccccc2)CC1 | 0 | 35 | 
CS(=O)(=O)N1CCN(C(=S)SCCC(C#N)(c2ccccc2)c2ccccc2)CC1 | 24.9 | 13.4 | 
N#CC(CCSC(=S)N1CCN(S(=O)(=O)c2ccc(F)cc2)CC1)(c1ccccc1)c1ccccc1 | 0 | 9.7 | 
N#CC(CCSC(=S)N1CCN(C(=O)CCCl)CC1)(c1ccccc1)c1ccccc1 | 43.3 | 22 | 
N#CC(CCSC(=S)N1CCN(CCCl)CC1)(c1ccccc1)c1ccccc1 | 53.6 | 28.7 | 
COc1ccc(S(=O)(=O)N2CCN(C(=S)SCCC(C#N)(c3ccccc3)c3ccccc3)CC2)cc1 | 1.5 | 5.4 | 
N#CC(CCSC(=S)N1CCN(Cc2ccccc2)CC1)(c1ccccc1)c1ccccc1 | 12.5 | 4.7 | 
N#CC(CCSC(=S)N1CCN(C(=O)CCBr)CC1)(c1ccccc1)c1ccccc1 | 82.2 | 23.4 | 
COc1ccccc1N1CCN(C(=S)SCCC(C#N)(c2ccccc2)c2ccccc2)CC1 | 4.8 | 0 | 
N#CC(CCSC(=S)N1CCN(c2ccccc2)CC1)(c1ccccc1)c1ccccc1 | 10.5 | 0 | 
N#CC(CCSC(=S)N1CCN(c2ccccc2F)CC1)(c1ccccc1)c1ccccc1 | 0 | 4.3 | 
CCCCCCN1CCN(C(=S)SCCC(C#N)(c2ccccc2)c2ccccc2)CC1 | 2.57 | 12.7 | 
N#CC(CCSC(=S)N1CCN(c2cccc(Cl)c2)CC1)(c1ccccc1)c1ccccc1 | 4.2 | 0 | 
N#CC(CCSC(=S)N1CCN(C(=O)c2ccco2)CC1)(c1ccccc1)c1ccccc1 | 30.4 | 17.7 | 
N#CC(CCSC(=S)N1CCN(S(=O)(=O)c2ccccc2[N+](=O)[O-])CC1)(c1ccccc1)c1ccccc1 | 0 | 0 | 
N#CC(CCSC(=S)N1CCN(S(=O)(=O)c2cccc(C(F)(F)F)c2)CC1)(c1ccccc1)c1ccccc1 | 0 | 0 | 
CN1CCN(C(=S)SCCC(C#N)(c2ccccc2)c2ccccc2)CC1 | 79 | 75.2 | IC50 (HL-60 [3]): 9.9 µM; IC50 (Bel-7402 [4]): 27.1 µM

SMILES | inhibition at 33 µM (HL-60 [1]) [%] | inhibition at 33 µM (Bel-7402 [2]) [%] | also measured
N#CC(CCSC(=S)N1CCNCC1)(c1ccccc1)c1ccccc1 | 98.7 | 95.5 | IC50 (HL-60 [3]): 5.3 µM; IC50 (Bel-7402 [4]): 11.5 µM
N#CC(CCSC(=S)N1CCN(c2ncccn2)CC1)(c1ccccc1)c1ccccc1 | 24.2 | 33.2 | 
N#CC(CCSC(=S)N1CCN(CCO)CC1)(c1ccccc1)c1ccccc1 | 92.5 | 57.7 | IC50 (HL-60 [3]): 24.5 µM; IC50 (Bel-7402 [4]): 11.7 µM
N#CC(CCSC(=S)N1CCN(S(=O)(=O)c2cccc([N+](=O)[O-])c2)CC1)(c1ccccc1)c1ccccc1 | 0 | 5.5 | 
N#CC(CCSC(=S)N1CCN(Cc2ccc3c(c2)OCO3)CC1)(c1ccccc1)c1ccccc1 | 0 | 16.6 | 
N#CC(CCSC(=S)N1CCN(C(c2ccccc2)c2ccc(Cl)cc2)CC1)(c1ccccc1)c1ccccc1 (centres undefined) | 2.7 | 18 | 
CCN1CCN(C(=S)SCCC(C#N)(c2ccccc2)c2ccccc2)CC1 | -7.81 | 4.97 | 
Cc1ccc(Cl)cc1N1CCN(C(=S)SCCC(C#N)(c2ccccc2)c2ccccc2)CC1 | 0 | 14.6 | 
CS(=O)(=O)OCCC(=O)N1CCN(C(=S)SCCC(C#N)(c2ccccc2)c2ccccc2)CC1 | 0 | 1.09 | 
N#CC(CCSC(=S)N1CCN(S(=O)(=O)c2c(Cl)cccc2Cl)CC1)(c1ccccc1)c1ccccc1 | 0 | 0 | 
COc1ccc(N2CCN(C(=S)SCCC(C#N)(c3ccccc3)c3ccccc3)CC2)cc1 | 8.5 | 14.9 | 
N#CC(CCSC(=S)N1CCN(c2ccccc2Cl)CC1)(c1ccccc1)c1ccccc1 | 0 | 0 | 
N#CC(CCSC(=S)N1CCN(c2ccc(Cl)c(Cl)c2)CC1)(c1ccccc1)c1ccccc1 | 0.7 | 23.3 | 
N#CC(CCSC(=S)N1CCN(S(=O)(=O)c2ccc([N+](=O)[O-])cc2)CC1)(c1ccccc1)c1ccccc1 | 0 | 0.2 | 
N#CC(CCSC(=S)N1CCN(c2ccc(F)cc2)CC1)(c1ccccc1)c1ccccc1 | 0 | 15.9 | 
N#CC(CCSC(=S)N1CCN(c2cccc(C(F)(F)F)c2)CC1)(c1ccccc1)c1ccccc1 | 8.5 | 26.3 | 
Cc1ccccc1N1CCN(C(=S)SCCC(C#N)(c2ccccc2)c2ccccc2)CC1 | 0 | 0 | 
N#CC(CCSC(=S)N1CCN(c2ccccn2)CC1)(c1ccccc1)c1ccccc1 | 31.8 | 22.6 | 
CCCCN1CCN(C(=S)SCCC(C#N)(c2ccccc2)c2ccccc2)CC1 | -13.5 | 11 | 
CN1CCN(C(=S)SCCC(C#N)(c2ccccc2)c2ccccc2)CC1.Cl |  |  | Activity (CCRF S-180): 46.4%; Activity (H22): 39.3%; Activity (BGC-823): 18.1%; Activity (Rattus norvegicus [5]): Not Active; Activity (Rattus norvegicus [6]): Not Active
